# Data as given in ChEMBL document CHEMBL4007441, “Novel Design of Heptad Amphiphiles To Enhance Cell Selectivity, Salt Resistance, Antibiofilm Properties and Their Membrane-Disruptive Mechanism” (J Med Chem, 2017).
# The source made the active and inactive calls. The calls are words filed in the database; no cut-off is given here.
# Legend:
# Pseudomonas aeruginosa [1] = test: Antibacterial activity against ciprofloxacin-resistant Pseudomonas aeruginosa 11411 after 18 hrs by broth microdilution method; format: functional; settings: Pseudomonas aeruginosa, 11411, 18 h
# Summary of the method: (§1)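 Broth microdilution in Mueller-Hinton broth. Exponential-phase bacteria (37 °C, 220 rpm shaking) were diluted to about 1 × 10^6 CFU/mL and mixed 1:1 with two-fold serial peptide dilutions. Controls were uninoculated MHB and untreated culture. Run at least three times, two replicates each.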
# Pseudomonas aeruginosa [2] = test: Antibacterial activity against gentamicin-resistant Pseudomonas aeruginosa 11421 after 18 hrs by broth microdilution method; format: functional; settings: Pseudomonas aeruginosa, 11421, 18 h; summary of the method: as §1
# Pseudomonas aeruginosa [3] = test: Antibacterial activity against Pseudomonas aeruginosa 21328 clinical isolate after 18 hrs by broth microdilution method; format: functional; settings: Pseudomonas aeruginosa, 21328, 18 h
# Pseudomonas aeruginosa [4] = test: Antibacterial activity against Pseudomonas aeruginosa 26305 clinical isolate after 18 hrs by broth microdilution method; format: functional; settings: Pseudomonas aeruginosa, 26305, 18 h
# RAW264.7 [5] = test: Cytotoxicity in mouse RAW264.7 cells after 24 hrs by MTT assay; format: cell-based; settings: raw264.7, 24 h
# RAW264.7 [6] = test: Inhibition of LPS-induced NO production in mouse RAW264.7 cells at 10 mg/L after 18 hrs by Griess assay; format: functional, cell-based
# Summary of the method: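 RAW264.7 cells (5 × 10^5/well) were stimulated with LPS at 100 ng/mL, with or without peptide at 10 mg/L, for 18 h at 37 °C. Nitrite in the medium was measured with Griess reagent at 540 nm against a NaNO2 standard curve. Three independent experiments.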
# RAW264.7 [7] = test: Downregulation of LPS-induced TNF-alpha level in mouse RAW264.7 cells at 10 mg/L after 18 hrs by ELISA; format: functional, cell-based
# Summary of the method: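 ELISA of secreted TNF-α in culture medium of RAW264.7 cells treated 18 h with LPS 100 ng/mL alone or with peptide at 10 mg/L. Samples were run in duplicate; release was normalized to untreated controls.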
# Pseudomonas aeruginosa [8] = test: Antibacterial activity against Pseudomonas aeruginosa ATCC 27853 after 18 hrs in presence of ZnCl2 by broth microdilution method; format: functional; settings: ATCC 27853, 18 h
# Summary of the method: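 Broth microdilution MIC against ATCC 27853 in Mueller-Hinton broth with added salt at final concentrations: NaCl 150 mM, KCl 4.5 mM, NH4Cl 6 µM, ZnCl2 8 µM, FeCl3 4 µM. Inoculum about 1 × 10^6 CFU/mL from exponential phase, mixed 1:1 with two-fold peptide dilutions. MIC read as no visible turbidity after 18 h at 37 °C.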
# Pseudomonas aeruginosa [9] = test: Antibacterial activity against Pseudomonas aeruginosa ATCC 27853 after 18 hrs in presence of MgCl2 by broth microdilution method; format: functional; settings: ATCC 27853, 18 h
# Summary of the method: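 Broth microdilution MIC in MHB against the reference strain. About 1 × 10^6 CFU/mL exponential-phase inoculum mixed 1:1 with two-fold peptide dilutions in medium containing 1 mM MgCl2 (final). Lowest concentration with no visible turbidity after 18 h at 37 °C.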
# Pseudomonas aeruginosa [10] = test: Antibacterial activity against Pseudomonas aeruginosa ATCC 27853 assessed as induction of cytoplasmic membrane depolarization after 90 min incubation under dark condition by diSC3-5 dye-based fluorescence analysis; format: functional
# Summary of the method: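 Exponential-phase cells were washed three times in 5 mM HEPES (pH 7.4). diSC3-5 (0.4 µM final) and KCl (0.1 M final) were added, then the cells were incubated 90 min at 37 °C in the dark. Peptide at a range of concentrations was added and fluorescence followed at ex 622/em 670 nm. Three independent experiments, duplicates each.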
# Pseudomonas aeruginosa [11] = test: Antibacterial activity against Pseudomonas aeruginosa ATCC 27853 assessed as induction of membrane distortion at MIC after 1 hr by SEM analysis; format: functional
# Summary of the method: (§2)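 For SEM, exponential-phase cells were washed in PBS pH 7.4, set to OD600 0.2 and exposed to 1 × MIC for 60 min at 37 °C. They were fixed in 2.5% glutaraldehyde at 4 °C overnight, dehydrated through graded ethanol and tert-butanol, dried, gold-coated and imaged. Untreated control. At least three repeats, duplicates.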
# Pseudomonas aeruginosa [12] = test: Antibacterial activity against Pseudomonas aeruginosa ATCC 27853 assessed as induction of membrane damage at MIC after 1 hr by SEM analysis; format: functional; summary of the method: as §2
# Pseudomonas aeruginosa [13] = test: Antibacterial activity against Pseudomonas aeruginosa ATCC 27853 assessed as induction of membrane corrugation at MIC after 1 hr by SEM analysis; format: functional; summary of the method: as §2
# Pseudomonas aeruginosa [14] = test: Antibacterial activity against Pseudomonas aeruginosa ATCC 27853 assessed as induction of membrane damage at MIC after 1 hr by TEM analysis; format: functional
# Summary of the method: (§3)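 For TEM, exponential-phase cells were washed in PBS pH 7.4, adjusted to OD600 0.2 and treated at 1 × MIC for 60 min at 37 °C. Fixation was 2.5% glutaraldehyde at 4 °C overnight, then 2% osmium tetroxide for 70 min. Samples went through a graded ethanol series, ethanol/acetone and acetone before imaging. Untreated control.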
# Pseudomonas aeruginosa [15] = test: Antibacterial activity against Pseudomonas aeruginosa ATCC 27853 assessed as induction of intracellular content dispersion at MIC after 1 hr by TEM analysis; format: functional, cell-based; summary of the method: as §3
# Pseudomonas aeruginosa [16] = test: Antibacterial activity against Pseudomonas aeruginosa ATCC 27853 assessed as induction of membrane integrity disruption at MIC after 15 mins by PI-staining based flow cytometry (reference value: 4.7%)
Substance,MIC (Pseudomonas aeruginosa [1]) [µg/mL],MIC (Pseudomonas aeruginosa [2]) [µg/mL],MIC (Pseudomonas aeruginosa [3]) [µg/mL],MIC (Pseudomonas aeruginosa [4]) [µg/mL],CC10 (RAW264.7 [5]) [µg/mL],inhibition (RAW264.7 [6]),Activity (RAW264.7 [7]),MIC (Pseudomonas aeruginosa [8]) [µg/mL],MIC (Pseudomonas aeruginosa [9]) [µg/mL],Activity (Pseudomonas aeruginosa [10]),Activity (Pseudomonas aeruginosa [11]),Activity (Pseudomonas aeruginosa [12]),Activity (Pseudomonas aeruginosa [13]),Activity (Pseudomonas aeruginosa [14]),Activity (Pseudomonas aeruginosa [15]),Activity (Pseudomonas aeruginosa [16]) [%]
H-LRRLRRRWWRRRLRRL-NH2,8,16,32,8,128,Active,Active,8,32,–,–,–,–,–,–,–
H-LRRLRRRWWWRRRLRRL-NH2,4,8,4,4,256,Active,Active,8,16,Dose-dependent effect,Active,Active,Active,Active,Active,99.5
